The source of these data is ChEMBL document CHEMBL4402593, “Fragment-Based Design of Mycobacterium tuberculosis InhA Inhibitors” (J Med Chem, 2020).

The term inhibition denotes the drop in the measured response relative to a control, in per cent. For orientation: IC50 means the concentration at which inhibition is half-maximal.

The source made the active and inactive calls. The calls are words filed in the database; no cut-off is given here.

In assay [1] the target is T1, Enoyl-[acyl-carrier-protein] reductase [NADH] (Mycobacterium tuberculosis) (UniProt P9WGR1).
T1 sequence (whole entry): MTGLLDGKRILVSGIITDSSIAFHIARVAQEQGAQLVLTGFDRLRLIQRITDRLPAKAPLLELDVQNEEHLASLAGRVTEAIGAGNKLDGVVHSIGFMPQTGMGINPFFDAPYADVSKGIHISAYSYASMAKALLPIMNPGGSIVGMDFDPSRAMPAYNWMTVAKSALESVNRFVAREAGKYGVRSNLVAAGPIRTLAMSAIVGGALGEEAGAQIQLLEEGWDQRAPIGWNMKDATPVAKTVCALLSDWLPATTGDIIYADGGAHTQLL
As to the kind of experiment: Binding affinity to hexahistidine-SUMO tagged Mycobacterium tuberculosis InhA expressed in Escherichia coli BL21(DE3) at 1 mM in presence of 0.5 mM NAD+ by NMR spectroscopy. The gist of the method:
(§1)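 Ligand-observed NMR binding (CPMG T2 relaxation, WaterLOGSY, STD): 20 μM InhA (His6-SUMO tag removed by Ulp1, then gel-filtered) with 0.5 mM NAD+ and fragment at 1 mM. All three techniques were run on each fragment to validate thermal-shift hits.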

In assay [2] the target is T1, Enoyl-[acyl-carrier-protein] reductase [NADH] (Mycobacterium tuberculosis). As to the kind of experiment: Binding affinity to hexahistidine-SUMO tagged Mycobacterium tuberculosis InhA expressed in Escherichia coli BL21(DE3) at 1 mM in presence of 0.5 mM NAD+ by CPMG NMR analysis. The gist of the method: as §1
The target is the same in assay [3]. As to the kind of experiment: Binding affinity to hexahistidine-SUMO tagged Mycobacterium tuberculosis InhA expressed in Escherichia coli BL21(DE3) at 1 mM in presence of 0.5 mM NAD+ by WaterLOGSY NMR analysis. The gist of the method: as §1
For assay [4] the target is unchanged. As to the kind of experiment: Inhibition of hexahistidine-SUMO tagged Mycobacterium tuberculosis InhA expressed in Escherichia coli BL21(DE3) at 2 mM preincubated for 10 mins with NADH before addition of 2-trans-octanoyl-CoA as substrate and measured after 20 mins by NADH oxidation detection based colorimetric assay relative to control. The procedure, abridged: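 InhA 100 nM in PIPES pH 7.5/NaCl/EDTA was preincubated 10 min with 0.25 mM NADH and fragment (1% DMSO). Reaction started with 1.5 mM 2-trans-octanoyl-CoA. A340 decrease was followed for 20 min.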

Assay [5] has the same target. In words: Inhibition of InhA in Mycobacterium tuberculosis H37Ra assessed as reduction in mycolic acids synthesis by measuring FAME level at 200 uM incubated for 48 hrs using [14C]acetate by TLC based metabolic labeling assay relative to control. The procedure, abridged: (§2)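 H37Ra in 7H9/ADC/Tween 80 at OD600 0.290 received compound at 200 μM final (1% DMSO), with isoniazid 40 μM as control. After 24 h, 14C acetate (0.5 μCi/mL) was added for a further 24 h. FAMEs and MAMEs were prepared from whole cells, loaded normalised to OD600, separated by TLC, and detected by autoradiography.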

Assay [6] has the same target. In words: Inhibition of InhA in Mycobacterium tuberculosis H37Ra assessed as reduction in mycolic acids synthesis by measuring MAME level at 200 uM incubated for 48 hrs using [14C]acetate by TLC based metabolic labeling assay relative to control. The procedure, abridged: as §2
Assay [7] has the same target. As to the kind of experiment: Inhibition of InhA in Mycobacterium tuberculosis H37Ra assessed as accumulation of trehalose monomycolates at 200 uM incubated for 48 hrs using [14C]acetate by TLC based metabolic labeling assay relative to control. The gist of the method: (§3)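 H37Ra was grown statically at 37 °C in 7H9/ADC/0.05% Tween 80 to OD600 0.290. Compound was added at 200 μM final (1% DMSO), with isoniazid 40 μM as control inhibitor. After 24 h shaking, 14C acetate (0.5 μCi/mL) was added for another 24 h. Total lipids were extracted with chloroform/methanol and washed biphasically. TLC in chloroform/methanol/water 20:4:0.5, then autoradiography.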

For assay [8] the target is unchanged. In words: Inhibition of InhA in Mycobacterium tuberculosis H37Ra assessed as decrease in trehalose dimycolates level at 200 uM incubated for 48 hrs using [14C]acetate by TLC based metabolic labeling assay relative to control. The gist of the method: as §3
In assay [9] the target is T2, Enoyl-[acyl-carrier-protein] reductase [NADH] (Mycobacterium tuberculosis, UniProt P9WGR1).
T2 sequence (P9WGR1 whole entry): T1 sequence (whole entry)
In words: Inhibition of hexahistidine-SUMO tagged Mycobacterium tuberculosis InhA expressed in Escherichia coli BL21(DE3) at preincubated for 10 mins with NADH before addition of 2-trans-octanoyl-CoA as substrate and measured after 20 mins by NADH oxidation detection based colorimetric assay.

The target of assay [10] is T1, Enoyl-[acyl-carrier-protein] reductase [NADH] (Mycobacterium tuberculosis). As to the kind of experiment: Inhibition of hexahistidine-SUMO tagged Mycobacterium tuberculosis InhA expressed in Escherichia coli BL21(DE3) at 0.1 mM preincubated for 10 mins with NADH before addition of 2-trans-octanoyl-CoA as substrate and measured after 20 mins by NADH oxidation detection based colorimetric assay relative to control. The procedure, abridged: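 Percent inhibition at 100 μM: tag-cleaved InhA (100 nM) in 30 mM PIPES pH 7.5, 50 mM NaCl, 0.1 mM EDTA was preincubated 10 min at room temperature with 0.25 mM NADH and compound (1% DMSO). Reaction started with 1.5 mM 2-trans-octanoyl-CoA final. NADH oxidation was read at 340 nm for 20 min.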

As to `O=C(O)c1ccccc1C(=O)c1ccc(Cl)c([N+](=O)[O-])c1`, the result in assay [1], in [2] and in assay [3] was Active. In addition, in assay [4], the inhibition result was “inactive”.
`Cc1c(S(=O)(=O)Nc2cccc(CN)c2)sc2ccc(F)cc12`: the inhibition result in assay [5], in assay [6], in [7] and in assay [8] was “inactive” throughout.
As to `Cc1c(S(=O)(=O)Nc2cccc(CN)c2)sc2ccc(Cl)cc12`, the inhibition entry in [5], in assay [6], in assay [7] and in assay [8] was “inactive” throughout.
`NCc1cccc(NS(=O)(=O)c2cc3ccccc3o2)c1`: in assay [9], inhibition was half-maximal at 22 µM (IC50). The inhibition entry in assay [5], in assay [6], in assay [7] and in assay [8] was “inactive” each time.
`NNC(=O)c1ccncc1`: the inhibition in assay [5] and in [6] was 100% throughout.
Turning to `O=C(O)CCc1cccc(Cl)c1`, the outcome in [1], in [2] and in [3] was Active. In assay [4], the inhibition entry is “inactive”.
In turn, `NC(=O)c1cccc(NS(=O)(=O)/C=C/c2cccc(C(F)(F)F)c2)c1` came in with an inhibition in [10] of 0%.
Take `NCc1cccc(NS(=O)(=O)c2cc3ccccc3s2)c1`: the inhibition entry in assay [5], in [6], in assay [7] and in [8] was “inactive” in each case.
`NCc1ccc(NS(=O)(=O)/C=C/c2cccc(C(F)(F)F)c2)cc1`: the inhibition result in assay [5], in assay [6], in assay [7] and in assay [8] was “inactive” throughout.
As for `NCc1cccc(NS(=O)(=O)/C=C/c2cccc(C(F)(F)F)c2)c1`, the inhibition entry in assay [5], in assay [6], in [7] and in [8] was “Active” throughout.
`O=C(O)/C=C/c1cccc(C(F)(F)F)c1`: the result in [1], in [2] and in assay [3] was Active.
`O=C(O)c1cc2ccccc2cc1O`: the result in assay [1], in assay [2] and in [3] was Active. The inhibition result in assay [4] is “inactive”.
Take `O=C(O)c1ccccc1-n1cccn1`: the result in assay [1], in assay [2] and in [3] was Active. Also, the inhibition entry in assay [4] was “inactive”.
